Measured values as given in ChEMBL document CHEMBL1129956, “4-substituted-3-phenylquinolin-2(1H)-ones: acidic and nonacidic glycine site N-methyl-D-aspartate antagonists with in vivo activity” (J Med Chem, 1997).
The source made the active and inactive calls. The calls are words filed in the database; no cut-off is given here.

Tests used:
[1] = target: Glutamate receptor ionotropic, NMDA 1 (Rattus norvegicus, UniProt P35439); assay: In vitro ability to displace [3H]L-689,560 binding to glycine site on the N-methyl-D-aspartate (NMDA) glutamate receptor 1 from rat cortical membranes
Summary of the method: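 Glycine-site antagonist [3H]L-689,560 displaced from rat cortex/hippocampus membranes. IC50 (concentration inhibiting 50% of specific binding) taken from 5-point inhibition curves as the geometric mean of at least three experiments. A compound giving under 50% inhibition at 100 μM in two experiments is reported as >100 μM.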

[2] = test system: Mus musculus; assay: Evaluated in vivo for their ability to protect against audiogenic seizure in DBA/2 mice when administered 20 mg/kg ip 30 min prior to noise stimulation out of 8 mice tested; settings: route intraperitoneal
[3] = target: Glutamate NMDA receptor (Rattus norvegicus) (UniProt P35439+Q00959+Q00960+Q00961+Q62645+Q8VHN2+Q9R1M7); assay: (§1) Evaluated to antagonize NMDA responses in a rat cortical slice preparations; assay type: functional
Summary of the method: (§2)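 Rat cortical slice preparation; antagonist-induced rightward shift of the NMDA concentration–response curve used to calculate apparent Kb; values are the means of three determinations.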

[4] = test system: Mus musculus; assay: compound was evaluated in vivo for their ability to protect against audiogenic seizure in DBA/2 mice when dosed ip 30 min prior to noise stimulation and it is evaluated as ED50 value; assay type: functional
Summary of the method: (§3)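 DBA/2 mice given compound intraperitoneally 30 min before noise stimulation, with protection from audiogenic seizure scored. Results are reported as an ED50 (mg/kg) or as number of mice protected per number tested at a single dose.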

[5] = test system: Mus musculus; assay: Compound was evaluated in vivo for their ability to protect against audiogenic seizure in DBA/2 mice when administered 20 mg/kg ip 30 min prior to noise stimulation out of 8 mice tested; assay type: functional; settings: route intraperitoneal; summary of the method: as §3
[6] = target: Glutamate receptor ionotropic, NMDA 1 (Rattus norvegicus) (UniProt P35439); assay: as §1; assay type: functional; summary of the method: as §2
[7] = test system: Mus musculus; assay: Compound was evaluated in vivo for their ability to protect against audiogenic seizure in DBA/2 mice when dosed ip 30 min prior to noise stimulation; assay type: functional; summary of the method: as §3
[8] = test system: Mus musculus; assay: compound was evaluated in vivo for their ability to protect against audiogenic seizure in DBA/2 mice when administered 20 mg/kg ip 30 min prior to noise stimulation out of 8 mice tested; assay type: functional; settings: route intraperitoneal; summary of the method: as §3
[9] = test system: Mus musculus; assay: compound was evaluated in vivo for their ability to protect against audiogenic seizure in DBA/2 mice when administered 100 mg/kg ip 30 min prior to noise stimulation out of 8 mice tested; assay type: functional; settings: route intraperitoneal; summary of the method: as §3
[10] = test system: Mus musculus; assay: compound was evaluated in vivo for their ability to protect against audiogenic seizure in DBA/2 mice when administered 50 mg/kg ip 30 min prior to noise stimulation out of 8 mice tested; assay type: functional; settings: route intraperitoneal; summary of the method: as §3
[11] = test system: Mus musculus; assay: Evaluated in vivo for their ability to protect against audiogenic seizure in DBA/2 mice when administered 100 mg/kg ip 30 min prior to noise stimulation out of 8 mice tested; settings: route intraperitoneal
[12] = test system: Mus musculus; assay: Compound was evaluated in vivo for their ability to protect against audiogenic seizure in DBA/2 mice when administered 20 mg/kg ip 30 min prior to noise stimulation out of 8 mice tested; settings: route intraperitoneal
[13] = test system: Mus musculus; assay: In vivo ability to protect against audiogenic seizure in DBA/2 mice when administered 20 mg/kg ip 30 min prior to noise stimulation out of 8 mice tested; assay type: functional, organism-based; design: dose 20 mg/kg; summary of the method: as §3
[14] = target: Glutamate receptor ionotropic, NMDA 1 (Rattus norvegicus) (UniProt P35439); assay: In vitro ability to displace [3H]L-689,560 binding to glycine site on the N-methyl-D-aspartate glutamate receptor 1 from rat cortical membranes at 10 uM
[15] = target: Glutamate receptor ionotropic, NMDA 1 (Rattus norvegicus) (UniProt P35439); assay: In vitro ability to displace [3H]L-689,560 binding to glycine site on the N-methyl-D-aspartate glutamate receptor 1 from rat cortical membranes at […]
[16] = test system: Mus musculus; assay: compound was evaluated in vivo for their ability to protect against audiogenic seizure in DBA/2 mice when administered 20 mg/kg ip 30 min prior to noise stimulation (expressed as no of mice protected/tested); 1/8; assay type: functional, organism-based; design: dose 20 mg/kg; summary of the method: as §3
[17] = test system: Mus musculus; assay: Compound was evaluated in vivo for their ability to protect against audiogenic seizure in DBA/2 mice when dosed ip 30 min prior to noise stimulation and it is evaluated as ED50 value; assay type: functional; summary of the method: as §3

SMILES | IC50 [1] [µM] | Kb [3] [µM] | other results
NC(=O)CCc1c(-c2ccccc2)c(=O)[nH]c2cc(Cl)ccc12 | 0.19 |  | 
CN(C)CCNC(=O)C(=O)Nc1c(-c2ccccc2)c(O)nc2cc(Cl)ccc12 | 25 |  | No. of mice protected [2]: 2
O=c1[nH]c2cc(Cl)ccc2c(O)c1-c1ccccc1 |  | 0.88 | ED50 [4]: 4.5 mg/kg
CC(=O)COc1c(-c2ccccc2)c(O)nc2cc(Cl)ccc12 | 1.7 |  | No. of mice protected [5]: 5; Kb [6]: 11.4 µM
O=C(O)CCc1c(-c2ccccc2)c(=O)[nH]c2cc(Cl)ccc12 | 0.17 |  | 
O=c1[nH]c2cc(Cl)ccc2c(NS(=O)(=O)c2ccccc2)c1-c1ccccc1 | 1.19 |  | 
CN(C)CCNc1c(-c2ccccc2)c(=O)[nH]c2cc(Cl)ccc12 | 3.2 |  | 
CN(C)C(=O)COc1c(-c2ccccc2)c(O)nc2cc(Cl)ccc12 | 11.6 |  | 
N#CCOc1c(-c2ccccc2)c(O)nc2cc(Cl)ccc12 | 0.32 |  | Kb [6]: 4.7 µM; ED50 [7]: 16.3 mg/kg
CS(=O)(=O)Nc1c(-c2ccccc2)c(O)nc2cc(Cl)ccc12 | 0.27 | 2.2 | No. of mice protected [2]: 0
CCc1c(-c2ccccc2)c(O)nc2cc(Cl)ccc12 | > 100 |  | 
Oc1nc2cc(Cl)ccc2c(OCc2ccccc2)c1-c1ccccc1 | ~10 |  | 
O=C(O)Cc1c(-c2ccccc2)c(O)nc2cc(Cl)ccc12 |  | 1.4 | No. of mice protected at 20 mg/kg [8]: 0 mg/kg
CN(C)CCNc1c(-c2ccccc2)c(O)nc2cc(Cl)ccc12 |  | 12 | No. of mice protected [2]: 0; No. of mice protected [9]: 8
CN(C)CCCNc1c(-c2ccccc2)c(O)nc2cc(Cl)ccc12 | 4.2 |  | No. of mice protected [10]: 1; No. of mice protected [9]: 6
O=C(O)C(=O)Nc1c(-c2ccccc2)c(O)nc2cc(Cl)ccc12 |  | 4.5 | No. of mice protected [2]: 0
COC(=O)Cc1c(-c2ccccc2)c(=O)[nH]c2cc(Cl)ccc12 | 1.1 |  | 
NC(=O)CCc1c(-c2ccccc2)c(O)nc2cc(Cl)ccc12 |  | 2.9 | No. of mice protected [2]: 1
O=C(O)C(=O)Nc1c(-c2ccccc2)c(=O)[nH]c2cc(Cl)ccc12 | 0.58 |  | 
O=C(O)COc1c(-c2ccccc2)c(O)nc2cc(Cl)ccc12 | 0.11 | 1.25 | No. of mice protected [2]: 3

SMILES | IC50 [1] [µM] | Kb [3] [µM] | other results
O=C(Cc1ccccc1)Nc1c(-c2ccccc2)c(O)nc2cc(Cl)ccc12 | > 100 |  | 
Nc1c(-c2cccc(Oc3ccccc3)c2)c(O)nc2cc(Cl)ccc12 | 0.42 | 3.4 | No. of mice protected [2]: 2
O=c1[nH]c2cc(Cl)ccc2cc1-c1ccccc1 | > 100 |  | 
O=C(O)c1c(-c2ccccc2)c(=O)[nH]c2cc(Cl)ccc12 | 0.9 |  | 
CNc1c(-c2ccccc2)c(=O)[nH]c2cc(Cl)ccc12 | > 100 |  | 
O=C(O)COc1c(-c2cccc(Oc3ccccc3)c2)c(O)nc2cc(Cl)ccc12 |  | 0.56 | No. of mice protected [2]: 0
Oc1nc2cc(Cl)ccc2c(CCc2nnn[nH]2)c1-c1ccccc1 |  | 1.6 | No. of mice protected [11]: 0
O=S(=O)(Nc1c(-c2ccccc2)c(O)nc2cc(Cl)ccc12)c1ccccc1 |  | 2.9 | No. of mice protected [2]: 1
CO/N=C(\C)COc1c(-c2ccccc2)c(O)nc2cc(Cl)ccc12 | ~50 |  | No. of mice protected [12]: 0
N#CCCc1c(-c2ccccc2)c(O)nc2cc(Cl)ccc12 |  | > 10 | No. of mice protected [2]: 0
Oc1nc2cc(Cl)ccc2c(NCc2ccccc2)c1-c1ccccc1 | 2 | > 3 | No. of mice protected [2]: 1
CC(=O)Nc1c(-c2ccccc2)c(O)nc2cc(Cl)ccc12 | 14.7 |  | No. of mice protected [13]: inactive
O=C(O)CC(=O)Nc1c(-c2ccccc2)c(=O)[nH]c2cc(Cl)ccc12 | 1.1 |  | 
CN(C)CCNC(=O)Cc1c(-c2ccccc2)c(O)nc2cc(Cl)ccc12 |  |  | No. of mice protected [2]: 0; inhibition [14]: 29%
O=C(O)Cc1c(-c2ccccc2)c(=O)[nH]c2cc(Cl)ccc12 | 0.16 |  | 
COC(=O)COc1c(-c2ccccc2)c(O)nc2cc(Cl)ccc12 | 3.2 | 0.96 | No. of mice protected [9]: 1
NC(=O)COc1c(-c2ccccc2)c(=O)[nH]c2cc(Cl)ccc12 | 0.42 |  | 
COC(=O)c1c(-c2ccccc2)c(O)nc2cc(Cl)ccc12 |  |  | inhibition [15]: 69%
CN(C)c1c(-c2ccccc2)c(=O)[nH]c2cc(Cl)ccc12 | > 100 |  | 
O=C(NCc1ccccc1)c1c(-c2ccccc2)c(=O)[nH]c2cc(Cl)ccc12 | > 100 |  | 

SMILES | IC50 [1] [µM] | Kb [3] [µM] | other results
Nc1c(-c2ccccc2)c(=O)[nH]c2cc(Cl)ccc12 | 6.7 |  | 
COC(=O)CCc1c(-c2ccccc2)c(O)nc2cc(Cl)ccc12 | 0.5 | 4.6 | No. of mice protected [8]: 0
Oc1nc2cc(Cl)ccc2c(OCc2ccccn2)c1-c1ccccc1 | 2.8 |  | No. of mice protected [5]: 1
Nc1c(-c2ccccc2)c(O)nc2cc(Cl)ccc12 |  | 10.5 | 
Cc1noc(CCc2c(-c3ccccc3)c(O)nc3cc(Cl)ccc23)n1 | 3.5 |  | No. of mice protected [2]: 4
O=C(O)CCc1c(-c2ccccc2)c(O)nc2cc(Cl)ccc12 |  | 2.2 | No. of mice protected [8]: 1
O=C(O)CC(=O)Nc1c(-c2ccccc2)c(O)nc2cc(Cl)ccc12 |  | 11.6 | No. of mice protected [2]: 2
O=C(O)c1c(-c2ccccc2)c(O)nc2cc(Cl)ccc12 |  |  | No. of mice protected [5]: 1; Kb [6]: 1.3 µM
COC(=O)Cc1c(-c2ccccc2)c(O)nc2cc(Cl)ccc12 |  | 4 | No. of mice protected [2]: 1
COC(=O)C(=O)Nc1c(-c2ccccc2)c(O)nc2cc(Cl)ccc12 | 2.7 |  | ED50 [16]: inactive
O=C(O)COc1c(-c2cccc(Oc3ccccc3)c2)c(=O)[nH]c2cc(Cl)ccc12 | 0.024 |  | 
N#CCCc1c(-c2ccccc2)c(=O)[nH]c2cc(Cl)ccc12 | 0.75 |  | 
O=c1[nH]c2cc(Cl)ccc2c(O)c1-c1cccc(Oc2ccccc2)c1 |  |  | ED50 [4]: 0.9 mg/kg
O=c1[nH]c2cc(Cl)ccc2c(CCc2nn[nH]n2)c1-c1ccccc1 | 0.24 |  | 
C/C(COc1c(-c2ccccc2)c(O)nc2cc(Cl)ccc12)=N\O | 0.78 |  | ED50 [17]: 9.4 mg/kg; Kb [6]: 2.8 µM
NC(=O)COc1c(-c2ccccc2)c(O)nc2cc(Cl)ccc12 |  |  | No. of mice protected [5]: 0; Kb [6]: 3.1 µM
CN(C)CCOc1c(-c2ccccc2)c(O)nc2cc(Cl)ccc12 | 11 |  | 
COc1c(-c2ccccc2)c(=O)[nH]c2cc(Cl)ccc12 | > 100 |  | 
